According to ChEMBL document CHEMBL3352233, “N-[6-(4-butanoyl-5-methyl-1H-pyrazol-1-yl)pyridazin-3-yl]-5-chloro-1-[2-(4-methylpiperazin-1-yl)-2-oxoethyl]-1H-indole-3-carboxamide (SAR216471), a novel intravenous and oral, reversible, and directly acting P2Y12 antagonist” (J Med Chem, 2014):

Biological target: P2Y purinoceptor 12 (Homo sapiens, UniProt Q9H244)
Test: Displacement of [33P]2MeS-ADP from P2Y12 receptor (unknown origin) transfected in CHO cells after 30 mins by scintillation counting analysis
Assay type: cell-based
How it was run: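 P2Y12-expressing CHO cells (35 × 10³/sample) in PBS with 1 mM EDTA and 0.2% BSA are exposed to compound for 30 min. [³³P]2-MeS-ADP (0.16 nM) is then added for 15 min at 20 °C, in triplicate. Filtration separates free from bound ligand, followed by scintillation counting. Nonspecific binding uses 1 mM unlabeled ADP. IC50 comes from a four-parameter logistic fit with asymptotes fixed at 0 and 100. n = 2.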

P2Y purinoceptor 12, sequence (Q9H244 whole entry): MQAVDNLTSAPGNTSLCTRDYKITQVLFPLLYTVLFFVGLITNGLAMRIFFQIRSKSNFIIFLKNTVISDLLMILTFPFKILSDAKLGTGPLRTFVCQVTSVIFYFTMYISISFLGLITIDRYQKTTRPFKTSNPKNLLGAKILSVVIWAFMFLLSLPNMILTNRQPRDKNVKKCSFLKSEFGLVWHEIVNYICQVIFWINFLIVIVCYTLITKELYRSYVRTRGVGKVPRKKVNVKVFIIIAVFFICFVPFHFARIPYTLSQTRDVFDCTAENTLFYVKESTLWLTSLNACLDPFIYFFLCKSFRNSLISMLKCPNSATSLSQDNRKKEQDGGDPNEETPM

SMILES	IC50
CCCC(=O)c1cnn(-c2ccc(NC(=O)c3cn(CC(=O)N4CCCCC4CN4CCCC4)c4ccc(C)cc34)cc2)c1C (stereo unspecified)	0.1 µM
CCCC(=O)c1cnn(-c2ccc(NC(=O)c3cn(CC(=O)N4CCC(NC)CC4)c4ccc(C)cc34)cc2)c1C	0.115 µM
CCCC(=O)c1cnn(-c2ccc(NC(=O)c3cn(CC(=O)N4CCCC(N(C)C)C4)c4ccc(C)cc34)cc2)c1C (stereo unspecified)	0.073 µM
CCCC(=O)c1cnn(-c2ccc(NC(=O)c3cn(CC(=O)N4CCC(NC)C4)c4ccc(C)cc34)cc2)c1C (stereo unspecified)	0.094 µM
CCCC(=O)c1cnn(-c2ccc(NC(=O)c3cn(CC(=O)N4CCN(C)CC4)c4cc(Cl)c(C)cc34)cc2)c1C	0.138 µM
CCCC(=O)c1cnn(-c2ccc(NC(=O)c3cn(CC(=O)N4CCN(CC5CC5)CC4)c4ccc(C)cc34)cc2)c1C	0.029 µM
CCCC(=O)c1cnn(-c2ccc(NC(=O)c3cn(CCCC(=O)O)c4ccc(C)cc34)cc2)c1C	0.024 µM
CCCC(=O)c1cnn(-c2ccc(NC(=O)c3cn(CC(=O)N4CCCN(C)CC4)c4ccc(C)cc34)cc2)c1C	0.095 µM
CCCC(=O)c1cnn(-c2ccc(NC(=O)c3cn(CC(=O)N4CCC(N(C)C)C4)c4ccc(C)cc34)cc2)c1C (stereo unspecified)	0.087 µM
CCCC(=O)c1cnn(-c2ccc(NC(=O)Nc3cc(C)ccc3OCCCC(=O)O)cc2)c1C	0.017 µM
CCCC(=O)c1cnn(-c2ccc(NC(=O)c3cn(CC(=O)N4CCN(CC)CC4)c4ccc(C)cc34)cc2)c1C	0.066 µM
CCCC(=O)c1cnn(-c2ccc(NC(=O)c3cn(CC(=O)N4CC5CN(C)CC5C4)c4ccc(C)cc34)cc2)c1C (stereo unspecified)	0.033 µM
CCCC(=O)c1cnn(-c2ccc(NC(=O)c3cn(CC(=O)N4CC(C)NC(C)C4)c4ccc(C)cc34)cc2)c1C (stereo unspecified)	0.102 µM
CCCC(=O)c1cnn(-c2ccc(NC(=O)c3cn(CC(=O)N(C)CC4CCCN(C)C4)c4ccc(C)cc34)cc2)c1C (stereo unspecified)	0.084 µM
CCOC(=O)c1c(C)nn(-c2ccc(C(=O)NCc3ccccc3OC)cc2)c1C	1.54 µM
CCCC(=O)c1cnn(-c2ccc(NC(=O)c3cn(CC(=O)NCCN4CCCC4)c4ccc(C)cc34)cc2)c1C	0.194 µM

SMILES	IC50
CCCC(=O)c1cnn(-c2ccc(NC(=O)c3cn(CC(=O)N4CC5CNCC5C4)c4ccc(C)cc34)cc2)c1C (stereo unspecified)	0.106 µM
CCCC(=O)c1cnn(-c2ccc(NC(=O)c3cn(CC(=O)OC)c4ccc(C)cc34)cc2)c1C	0.093 µM
CCCC(=O)c1cnn(-c2ccc(NC(=O)c3cn(CC(=O)N4CCN(CC(F)(F)F)CC4)c4ccc(C)cc34)cc2)c1C	0.066 µM
CCCC(=O)c1cnn(-c2ccc(NC(=O)c3cn(CC(=O)N4CCC(N)CC4)c4ccc(C)cc34)cc2)c1C	0.071 µM
CCCC(=O)c1cnn(-c2ccc(NC(=O)c3cn(CC(=O)N4C[C@@H]5C[C@H]4CN5C)c4ccc(C)cc34)cc2)c1C	0.07 µM
CCCC(=O)c1cnn(-c2ccc(NC(=O)c3cn(CC(=O)N4CCN(C)CC4)c4ccc(Cl)cc34)c(C(=O)O)c2)c1C	0.075 µM
CCCC(=O)c1cnn(-c2ccc(NC(=O)c3cn(CC(=O)N4CCNCC4)c4ccc(C)cc34)cc2)c1C	0.026 µM
CCCC(=O)c1cnn(-c2ccc3c(c2)OCCN3C(=O)c2cn(CC(=O)N3CCN(C)CC3)c3ccc(Cl)cc23)c1C	0.559 µM
CCCC(=O)c1cnn(-c2ccc(NC(=O)c3cn(CC(=O)N4CC5CCNC5C4)c4ccc(C)cc34)cc2)c1C (stereo unspecified)	0.117 µM
CCCC(=O)c1cnn(-c2ccc(NC(=O)c3cn(CC(=O)N4CCCC(N)C4)c4ccc(C)cc34)cc2)c1C (stereo unspecified)	0.046 µM
CCCC(=O)c1cnn(-c2ccc(NC(=O)c3cn(CC(=O)N4CCNC(C)C4)c4ccc(C)cc34)cc2)c1C (stereo unspecified)	0.046 µM
CCCC(=O)c1cnn(-c2ccc(NC(=O)c3cn(CC(=O)N(C)CCN4CCCC4)c4ccc(C)cc34)cc2)c1C	0.124 µM
CCOC(=O)c1c(C)nn(-c2ccc(NC(=O)Nc3ccc(Cl)cc3)cc2)c1C	1.26 µM
CCCC(=O)c1cnn(-c2ccc(NC(=O)c3cn(CC(=O)N4CCN(C)CC4)c4ccc(Cl)cc34)c(C(N)=O)c2)c1C	0.266 µM
CCCC(=O)c1cnn(-c2ccc(NC(=O)c3cn(CC(=O)N4C[C@@H]5C[C@H]4CN5)c4ccc(C)cc34)cc2)c1C	0.086 µM
